An excerpt weighted towards active compounds, which were near 2.9% of everything screened.
CRFBP-R2 agonist: agonists of human CRF-binding protein/CRF-R2 receptor complex. hit rate 0.46% among 350,000. activation, % at 13.2 µM. HEK293 CRF-R2/CRF-BP, calcium dye fluorescence (FLIPR); percent of saturating CRF peptide response;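 active = activation of at least 50%, plus an integration ratio under a set limit after plate pattern correction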
Tn7 DDE FP: inhibitors of Tn7 peptide binding to human fibrin DD(E); FP displacement of FITC-Tn7 peptide from fibrin DD(E); 0% = median of compound wells per plate; inhibition, % at 8.3 µM; hit rate 0.13% among 370,000; AID 720508;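 active = inhibition above the mean of compounds falling within the control limits plus 3 SD of them, cut at about 14% in these data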
Target sequence (P02675 whole entry, looked up): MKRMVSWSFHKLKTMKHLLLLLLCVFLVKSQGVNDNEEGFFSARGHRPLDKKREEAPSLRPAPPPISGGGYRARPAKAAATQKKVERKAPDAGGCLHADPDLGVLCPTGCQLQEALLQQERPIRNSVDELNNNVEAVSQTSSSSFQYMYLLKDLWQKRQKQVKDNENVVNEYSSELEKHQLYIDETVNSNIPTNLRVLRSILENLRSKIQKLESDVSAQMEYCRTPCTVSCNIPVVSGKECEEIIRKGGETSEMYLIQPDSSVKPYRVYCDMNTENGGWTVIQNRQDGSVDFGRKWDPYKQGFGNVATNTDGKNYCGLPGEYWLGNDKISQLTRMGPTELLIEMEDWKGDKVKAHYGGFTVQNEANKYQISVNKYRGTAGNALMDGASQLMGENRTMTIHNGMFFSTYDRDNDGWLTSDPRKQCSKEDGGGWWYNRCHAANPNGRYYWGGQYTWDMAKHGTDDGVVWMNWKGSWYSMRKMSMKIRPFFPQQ
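Also added: labelled Tn7 tracer, 0.1 µM; Assay system: human fibrin DD(E) protein; Amount: 2 µM fibrin DD(E); Schedule: 10 min compound pre-incubation, 3 h probe incubation at room temperature; Repeats: one replicate per compound; Read-out basis: percent inhibition; Measured by: fluorescence polarization of the labelled Tn7 tracer.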
DDE Tn6 FP inh: DD(E)-Tn6 binding inhibition, primary FP screen. inhibition, % at 8.3 µM. hit rate 0.21% among 370,000. Fibrin DD(E) TRITC-Tn6 fluorescence polarization displacement. P02675;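 active = inhibition above a per-campaign cutoff: mean of compounds within control limits plus 3 SD, cut at about 15% in these data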
NRP1-CendR mod: NRP-1/CendR interaction modulation; hit rate 0.85% among 360,000; inhibition, % at 25 µM; FAM-RPARPAR peptide binding to NRP-1, fluorescence polarization; O14786;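 active = inhibition or corrected inhibition above about 18%, plus a signal ratio from 0.5 to 1.5, limit read from the data, passing the limit was not always enough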
KLK7 zymogen act: activates the human kallikrein-7 zymogen | P49862 | purified proKLK7, EDANS-DABCYL substrate fluorescence; 100% is mature enzyme control, 0% vehicle | activation, % at 7 µM | hit rate 0.9% among 370,000 | AID 652039;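 active = activation above the mean of all tested compounds plus 3 SD, computed per campaign excluding outliers beyond control limits, cut at about 13% in these data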
Target sequence (P49862 whole entry, looked up): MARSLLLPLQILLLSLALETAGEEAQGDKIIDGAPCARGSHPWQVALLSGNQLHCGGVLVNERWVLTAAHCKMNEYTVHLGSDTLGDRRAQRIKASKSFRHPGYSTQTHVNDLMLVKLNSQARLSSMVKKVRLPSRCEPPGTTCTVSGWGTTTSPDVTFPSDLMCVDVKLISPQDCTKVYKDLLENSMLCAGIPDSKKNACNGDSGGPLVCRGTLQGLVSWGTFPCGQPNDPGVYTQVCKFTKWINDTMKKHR
CRFBP-R2 block: blocks CRF-induced signaling of the CRF-BP/CRF-R2 complex; HEK293 CRF-R2/CRF-BP, CRF-induced calcium fluorescence; inhibition, % at 11.8 µM; hit rate 0.59% among 350,000; AID 588475;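 active = inhibition of the ligand-induced calcium signal above about 50% at the single tested concentration, limit read from the data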
Large screens that a line does not name were inactive.

Cc1ccc(-n2nnnc2-c2cnc(-c3cccnc3)nc2C(F)(F)F)cc1	NRP1-CendR mod 20
COCCN1CC(=O)N(c2cccc(C)c2C)C(c2ccc(Cl)cc2)C1=O (stereo not drawn)	CRFBP-R2 block 56
O=C1CCc2nc3ccccc3c(=O)n2N1	CRFBP-R2 block 80.2 (no result: Tn7 DDE FP, DDE Tn6 FP inh, KLK7 zymogen act)
Cn1c(=O)c2c(nc(CN3CCOCC3)n2CCN2CCOCC2)n(C)c1=O	NRP1-CendR mod 27 (no result: Tn7 DDE FP, DDE Tn6 FP inh, KLK7 zymogen act)
COc1ccc(C(NC(=O)C(C)(C)C)NC(=O)C(C)(C)C)cc1	NRP1-CendR mod 20
COC(=O)[C@H]1C[C@@]2(C)c3ccccc3N(C(=O)OC(C)(C)C)[C@H]2N1C(=O)OC(C)(C)C	none (no result: CRFBP-R2 agonist, NRP1-CendR mod, CRFBP-R2 block)
CCN1CCN(c2c(/C=C3\SC(=S)N(Cc4ccco4)C3=O)c(C)c(C#N)c(=O)n2C)CC1	CRFBP-R2 agonist 90
COc1cc(C=Nn2c(-c3ccc(F)cc3)n[nH]c2=S)ccc1OCc1ccccc1	none (no result: CRFBP-R2 agonist, NRP1-CendR mod, CRFBP-R2 block)
CC(C)Cn1nc(NC(=O)c2cccs2)c2cc3ccccc3nc21	none
CC/C(=N\NC(=O)c1c[nH]c2ccccc12)c1cccs1	NRP1-CendR mod 29.6
NS(=O)(=O)c1ccc(N/N=C/c2cn(-c3ccccc3)nc2-c2cccs2)c([N+](=O)[O-])c1	none
O=S(=O)(NCc1ccccc1)NCc1ccccc1	none
CCN(CC)C(=O)CC[C@H]1CC[C@]2(CCCN(Cc3nccn3C)C2)O1	none (no result: CRFBP-R2 agonist, NRP1-CendR mod, CRFBP-R2 block)
COc1cccc(/C=N/NC(=O)CC2C(=O)NN=C2C)c1OC (stereo not drawn)	none
N#Cc1c2ccc(OCC(=O)NCc3ccco3)cc2n2ccccc12	none
COc1cc(CNc2ccccc2SC)ccc1O	CRFBP-R2 block 55
CC1CN(S(=O)(=O)c2ccc(C(=O)N3CCc4ccccc43)cc2)CC(C)O1 (stereo not drawn)	CRFBP-R2 block 110.1
CCCN1CCc2c(sc(NC(=O)c3ccc(S(=O)(=O)N(C)c4ccccc4)cc3)c2C(N)=O)C1	CRFBP-R2 agonist 98.7 (no result: Tn7 DDE FP, DDE Tn6 FP inh, KLK7 zymogen act)
Cc1nnc(NC(=O)c2ccccc2C(=O)O)s1	NRP1-CendR mod 35
CN(C)CCNCCCNc1c2ccccc2nc2cccc([N+](=O)[O-])c12	NRP1-CendR mod 31
CN1Cc2c(N)cccc2C(c2ccccc2)C1 (stereo not drawn)	NRP1-CendR mod 30
CCC(=O)Nc1ccc(Cl)cc1C(=O)c1ccc[nH]1	none (no result: CRFBP-R2 agonist, NRP1-CendR mod, KLK7 zymogen act, CRFBP-R2 block)
CCN(CC)c1ccc(/C=C(\C#N)C(=O)c2ccc(Br)cc2)cc1	CRFBP-R2 agonist 300.8
COc1ccc(OC)c(/C=N/NC(=O)C(=O)N/N=C/c2cc(OC)ccc2OC)c1	none
CCCCN1CC(COCc2ccccc2)Oc2cccc(OCCN3C(=O)[C@@H]4[C@H](C3=O)C3C=C[C@H]4C3)c2S1(=O)=O (stereo partly drawn)	CRFBP-R2 agonist 171.6
Cc1ccc(N2C(=O)C3C(C(=O)c4ccccc4)=NN(c4ccccc4)C3C2=O)cc1 (stereo not drawn)	CRFBP-R2 agonist 90
COc1ccc(NC(=O)CSc2nccn2-c2ccccc2)c(OC)c1	NRP1-CendR mod 26
Cc1ccc(SCc2cc(=O)[nH]c(SCC(=O)Nc3cc(Cl)ccc3Cl)n2)cc1	CRFBP-R2 block 68.0
CCCCCOC(=O)CCN1C(=O)/C(=C2\SC(=S)N(CCC(=O)OCCCCC)C2=O)SC1=S	none
COCCN(C(=S)Nc1ccccc1C)C(C)c1cccs1 (stereo not drawn)	NRP1-CendR mod 26.4
Cc1cc(NC(=O)COc2ccc(Cl)cc2Cl)n(-c2ccccc2)n1	none
Cc1cccc(-c2cccc3c4c([nH]c23)[C@@H]2C[C@H](N(C)C(=O)Nc3ccccc3)[C@H]([C@H](C)O)CN2CC4)c1	none (no result: CRFBP-R2 agonist, NRP1-CendR mod, CRFBP-R2 block)
CC(C)C[C@@H]1COc2cc(Br)ccc2S(=O)(=O)N1Cc1cn(CCC2OCCCO2)nn1	none (no result: CRFBP-R2 agonist, NRP1-CendR mod, CRFBP-R2 block)
COc1ccc(CN2C(C(=O)NCC(C)C)CSCCS2(=O)=O)cc1 (stereo not drawn)	none (no result: CRFBP-R2 agonist, NRP1-CendR mod, CRFBP-R2 block)
O=C(CSc1ccc(F)cc1)NNC(=O)c1ccccc1Br	none
Cc1cc(NC(=O)CCCSc2nc(-c3ccco3)cc(C(F)(F)F)n2)no1	none
CC(C)[C@H]1COc2c3ccccc3nn21	none (no result: CRFBP-R2 agonist, NRP1-CendR mod, CRFBP-R2 block)
COC(=O)[C@]12C[C@H](CC(=O)NCc3ccc(C)o3)C(=O)N(Cc3ccc4c(c3)OCO4)C1=C[C@H](C(C)(C)C)O[C@@H]2C	none (no result: CRFBP-R2 agonist, NRP1-CendR mod, CRFBP-R2 block)
O=S(=O)(c1ccccc1)c1nc(-c2ccc(F)cc2)oc1N1CCOCC1	NRP1-CendR mod 22.4
O=S(=O)(c1cccc2nsnc12)N1CCc2ccccc2C1	CRFBP-R2 block 52.3
CCn1c(COc2ccccc2)nnc1SCC(=O)Nc1ccc(Oc2ccccc2)cc1	none (no result: CRFBP-R2 agonist, NRP1-CendR mod, CRFBP-R2 block)
O=C(O)CCCN1C(=O)/C(=C\c2ccc(-c3nc4ccccc4s3)o2)SC1=S	CRFBP-R2 agonist 109.0
CCN(CC)C(=O)CC[C@@H]1CC[C@]2(CCCN(C(=O)c3ccno3)C2)O1	none (no result: CRFBP-R2 agonist, NRP1-CendR mod, CRFBP-R2 block)
O=S(=O)(NC1CCCCC1N1CCN(c2ccccc2F)CC1)c1ccc(Cl)cc1 (stereo not drawn)	CRFBP-R2 agonist 93
O=C1C(C=NCCCN2CCOCC2)=C(O)c2ccccc21	none
COC(=O)[C@]12C[C@H](CC(=O)NCCCCc3ccccc3)C(=O)N(Cc3ccc(Cl)cc3Cl)C1=C[C@H](C(C)(C)C)O[C@@H]2C	none (no result: CRFBP-R2 agonist, NRP1-CendR mod, CRFBP-R2 block)
CCOc1ccc(/C=N/NC(=O)C(C)N(c2ccc(OC)cc2)S(C)(=O)=O)cc1OCC (stereo not drawn)	CRFBP-R2 block 55.1
Cc1cc(NS(=O)(=O)c2ccc(NC(=O)Cc3ccccc3)cc2)nc(C)n1	none
COc1ccc(CNC(=O)O[C@H]2CC[C@@]34CCCN3C(=O)CCC[C@H]4[C@H]2C)cc1	none (no result: CRFBP-R2 agonist, NRP1-CendR mod, KLK7 zymogen act, CRFBP-R2 block)
COc1ccc(C2CC(c3ccccc3)Nc3nc(NC(=O)c4cccs4)nn32)cc1 (stereo not drawn)	NRP1-CendR mod 31
CCc1cccc(CC)c1NC(=S)Nc1ccccc1	NRP1-CendR mod 20
O=C(/C=C/[C@H]1O[C@@H](n2cnc3c(NC(=O)c4ccccc4)ncnc32)[C@H](O)[C@@H]1O)NCc1cccs1	NRP1-CendR mod 18 (no result: CRFBP-R2 agonist, CRFBP-R2 block)
OC(c1ccccc1)(c1ccccc1)C1CCN(CCCOc2ccc(OC(F)(F)F)cc2)CC1	none (no result: CRFBP-R2 agonist, NRP1-CendR mod, CRFBP-R2 block)
COc1ccc(C(=O)c2[nH]c(N)c(C(=O)c3c[nH]c4ccccc34)c2-c2ccc(OC)cc2)cc1	none (no result: CRFBP-R2 agonist, NRP1-CendR mod, CRFBP-R2 block)
Cc1ccc(C(=O)CSC2=C(C#N)C(c3ccco3)CC(=O)N2)c(C)c1 (stereo not drawn)	CRFBP-R2 agonist 56.8
O=C(COc1ccccc1O)N1CCN(C(=O)c2ccco2)CC1	NRP1-CendR mod 32
Cn1c(=O)c2[nH]c(COc3ccccc3)nc2n(C)c1=O	NRP1-CendR mod 32
CN(C)c1nc(NCc2ccccc2)nc(SCC(=O)Nc2ccccc2)n1	none
O=c1cc(-c2ccccc2)[nH]n1-c1ccc([N+](=O)[O-])cc1	CRFBP-R2 block 51 (no result: Tn7 DDE FP, DDE Tn6 FP inh, KLK7 zymogen act)
O=S1(=O)c2ccc(N3CCN(Cc4ccccc4F)CC3)cc2Oc2ccccc2CN1Cc1cn(Cc2cccc(C(F)(F)F)c2)nn1	none (no result: CRFBP-R2 agonist, NRP1-CendR mod, CRFBP-R2 block)
CC1CCN(C(=O)C2CCN(S(=O)(=O)c3cccnc3)CC2)CC1	CRFBP-R2 block 75.1
